Experimental data taken from ChEMBL document CHEMBL2331369, “Transport by OATP1B1 and OATP1B3 enhances the cytotoxicity of epigallocatechin 3-O-gallate and several quercetin derivatives” (J Nat Prod, 2013).
Active and inactive are the calls of the source. The calls are words filed in the database; no cut-off is given here.

Tests used:
CHO [1] = experiment: Cytotoxicity against wild type CHO cells after 48 hrs by […] CellTiter-Glo assay; assay type: cell-based, Cricetulus griseus; conditions: for Activity: chinese hamster, cho; for IC50: Cricetulus griseus, CHO
Summary of the method: (§1)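 Seeded at 1600 cells/well, 24 h culture, then 5 mM sodium butyrate induction for 24 h. Cells then exposed to a range of compound concentrations for 48 h in medium with 10% FBS. CellTiter-Glo readout, expressed as percent of DMSO control. IC50 from at least three independent experiments, mean ± SEM.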

CHO [2] = experiment: Cytotoxicity against CHO cells expressing OATP1B3 haplotype 1 after 48 hrs by […] CellTiter-Glo assay; assay type: functional, cell-based; conditions: Cricetulus griseus; summary of the method: as §1
CHO [3] = experiment: Inhibition of OATP1B3 haplotype 1 (unknown origin) expressed in CHO cells assessed as reduction of [3H]dehydroepiandrosterone sulfate at 50 uM after 5 mins; assay type: cell-based; conditions: Homo sapiens
Summary of the method: (§2)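 Uptake in stably transfected CHO cells grown with 10% FBS. Test compound at 50 μM with 1% DMSO as control. Substrates 0.1 μM E3S or E17βG for 20 s, or 0.5 μM DHEAS for 5 min, all at 37 °C. Net OATP uptake is taken as the wild-type CHO signal subtracted. Values are percent of DMSO control, mean ± SEM of one representative of three experiments.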

CHO [4] = experiment: Inhibition of OATP1B1*1b (unknown origin) expressed in CHO cells assessed as reduction of [3H]estradiol 17beta-glucuronide at 50 uM after 20 seconds; assay type: cell-based; conditions: Homo sapiens; summary of the method: as §2
CHO [5] = experiment: Inhibition of OATP1B1*1b (unknown origin) expressed in CHO cells assessed as reduction of [3H]dehydroepiandrosterone sulfate at 50 uM after 5 mins; assay type: cell-based; conditions: Homo sapiens; summary of the method: as §2
CHO [6] = experiment: Inhibition of OATP1B3 haplotype 1 (unknown origin) expressed in CHO cells assessed as reduction of [3H]estradiol 17beta-glucuronide at 50 uM after 20 seconds; assay type: cell-based; conditions: Homo sapiens; summary of the method: as §2
CHO [7] = experiment: Cytotoxicity against CHO cells expressing OATP1B1*1b after 48 hrs by […] CellTiter-Glo assay; assay type: functional, cell-based; conditions: Cricetulus griseus; summary of the method: as §1
CHO [8] = experiment: Inhibition of OATP1B3 haplotype 1 (unknown origin) expressed in CHO cells assessed as reduction of [3H]estrone-3-sulfate at 50 uM after 20 seconds; assay type: cell-based; conditions: Homo sapiens; summary of the method: as §2
CHO [9] = experiment: Inhibition of OATP1B1*1b (unknown origin) expressed in CHO cells assessed as reduction of [3H]estrone-3-sulfate at 50 uM after 20 seconds; assay type: cell-based; conditions: Homo sapiens; summary of the method: as §2
CHO [10] = experiment: Induction of apoptosis in CHO cells expressing OATP1B3 haplotype 1 at 10 uM after 48 hrs using propidium iodide and FITC Annexin V staining by flow cytometry; assay type: functional, Cricetulus griseus
Summary of the method: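 Seeded at 90 000 cells/well for 24 h, then 5 mM sodium butyrate for 24 h, then 10 μM compound for 48 h. Medium and washes pooled with trypsinized cells, spun at 300g for 5 min. Stained with FITC Annexin V plus 4 μg/mL propidium iodide for 20 min in the dark, then flow cytometry. DMSO control; three independent experiments averaged.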

CHO [11] = experiment: Cell cycle arrest in CHO cells expressing OATP1B3 haplotype 1 assessed as accumulation at G0/G1 phase at 10 uM after 48 hrs using propidium iodide staining by flow cytometry; conditions: Cricetulus griseus
CHO [12] = experiment: Activation of OATP1B3 haplotype 1 (unknown origin) expressed in CHO cells assessed as increase at 50 uM after relative to control; conditions: Homo sapiens
Albumin [13] = biological target: T1, Albumin (Homo sapiens, UniProt P02768); experiment: Binding affinity to human serum albumin at 1 uM; assay type: ADME; conditions: isolated protein
T1 sequence (P02768 whole entry): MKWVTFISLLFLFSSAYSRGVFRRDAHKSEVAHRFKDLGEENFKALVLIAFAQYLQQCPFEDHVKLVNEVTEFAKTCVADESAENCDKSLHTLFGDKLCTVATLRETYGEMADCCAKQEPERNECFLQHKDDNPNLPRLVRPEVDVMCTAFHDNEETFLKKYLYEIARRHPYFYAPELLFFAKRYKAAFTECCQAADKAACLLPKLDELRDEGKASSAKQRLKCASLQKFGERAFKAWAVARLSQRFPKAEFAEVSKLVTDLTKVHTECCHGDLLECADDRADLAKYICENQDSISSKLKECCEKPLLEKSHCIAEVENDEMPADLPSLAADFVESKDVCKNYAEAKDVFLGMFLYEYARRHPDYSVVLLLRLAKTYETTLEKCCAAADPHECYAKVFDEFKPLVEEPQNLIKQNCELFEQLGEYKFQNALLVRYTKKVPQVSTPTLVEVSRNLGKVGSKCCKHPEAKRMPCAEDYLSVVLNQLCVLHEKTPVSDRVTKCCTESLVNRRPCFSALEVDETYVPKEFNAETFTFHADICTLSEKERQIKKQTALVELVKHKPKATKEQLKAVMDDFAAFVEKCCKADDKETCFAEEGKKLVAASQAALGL

CHO [14] = experiment: Induction of apoptosis in CHO cells expressing OATP1B3 haplotype 1 at 1 uM after 48 hrs using propidium iodide and FITC Annexin V staining by flow cytometry; assay type: functional, Cricetulus griseus
Summary of the method: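 Wild-type and OATP1B3 CHO cells plated at 90 000/well for 24 h, induced 24 h with 5 mM sodium butyrate, then compound 48 h (DMSO control). Medium and trypsinized cells pooled, spun 5 min at 300g, PBS-washed. Stained 20 min in the dark with FITC Annexin V and 4 μg/mL propidium iodide, then flow cytometry. Two independent experiments, values averaged.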

CHO [15] = experiment: Cytotoxicity against CHO cells expressing OATP1B1*1b after 48 hrs by […] CellTiter-Glo assay relative to wild type CHO cells; assay type: functional, Cricetulus griseus
Summary of the method: (§3)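 CHO cells stably expressing OATP1B1*1b or OATP1B3, and wild-type CHO, in DMEM with 10% FBS. Seeded at 1600 cells/well and cultured 24 h. Then 24 h with 5 mM sodium butyrate to induce expression, then graded compound concentrations for 48 h. Viability read by CellTiter-Glo as percent of DMSO control. IC50 from mean ± SEM of at least three independent experiments.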

Albumin [16] = biological target: T1, Albumin; experiment: Binding affinity to human serum albumin at 10 uM; assay type: ADME; conditions: isolated protein
CHO [17] = experiment: Cell cycle arrest in CHO cells expressing OATP1B3 haplotype 1 assessed as accumulation at G0/G1 phase at 1 uM after 48 hrs using propidium iodide and FITC Annexin V staining by flow cytometry; assay type: functional, cell-based; conditions: Cricetulus griseus
Summary of the method: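 Cells plated at 90 000/well for 24 h, held 36 h serum-free to synchronize in G0, induced 24 h with 5 mM sodium butyrate, then compound for 48 h. Fixed in 70% ice-cold ethanol at 4 °C overnight, then 40 min in PBS with 25 μg/mL RNase and 12.5 μg/mL propidium iodide. DNA content by flow cytometry; two independent experiments averaged.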

CHO [18] = experiment: Cytotoxicity against CHO cells expressing OATP1B3 haplotype 1 after 48 hrs by […] CellTiter-Glo assay relative to wild type CHO cells; assay type: functional, Cricetulus griseus; summary of the method: as §3
Plasma = experiment: Plasma concentration in human at 1600 mg; assay type: ADME, cell-free
CHO [19] = experiment: Activation of OATP1B3 haplotype 1 (unknown origin) expressed in CHO cells assessed as increase of [3H]estradiol 17beta-glucuronide at 50 uM after 20 seconds relative to control; assay type: cell-based; conditions: Homo sapiens; summary of the method: as §2

Row | SMILES | Activity (CHO [1]) | IC50 (CHO [2]) [µM] | inhibition (CHO [3]) | inhibition (CHO [4]) | inhibition (CHO [5]) | inhibition (CHO [6]) | IC50 (CHO [7]) [µM] | inhibition (CHO [8]) | inhibition (CHO [9]) | Activity (CHO [7]) | other results
1 | O=C(Oc1cc(-c2oc3cc(O)cc(O)c3c(=O)c2O)ccc1O)c1cc(O)c(O)c(O)c1 | Non-toxic | 6.8 | Active | Active | Active | Active | 7.9 | Active | Active | – | –
2 | O=C(Oc1c(-c2ccc(O)c(O)c2)oc2cc(O)cc(O)c2c1=O)c1cc(O)c(O)c(O)c1 | Non-toxic | 3.8 | Active | Active | Active | Active | 3.5 | Active | Active | – | Activity (CHO [10]): 32%; Activity (CHO [11]): inactive
3 | NCCCOc1cc(-c2oc3cc(O)cc(O)c3c(=O)c2O)ccc1O | Non-toxic | – | Active | – | – | Active | – | Active | – | inactive | Activity (CHO [2]): inactive
4 | Nc1cc(C(=O)Oc2c(-c3ccc(O)c(O)c3)oc3cc(O)cc(O)c3c2=O)ccc1O | Non-toxic | – | – | – | – | – | – | – | – | inactive | Activity (CHO [2]): inactive; Activity (CHO [12]): Active
5 | O=C(O[C@@H]1Cc2c(O)cc(O)cc2O[C@@H]1c1cc(O)c(O)c(O)c1)c1cc(O)c(O)c(O)c1 [EPIGALOCATECHIN GALLATE] | – | 3.2 | – | – | – | – | 7.7 | – | – | – | IC50 (CHO [1]): 271 µM; Activity (Albumin [13]): 99%; Activity (CHO [14]): 15%; fold change (FC) (CHO [15]): 35; Activity (Albumin [16]): 85%; Activity (CHO [17]): Active; fold change (FC) (CHO [18]): 85; concentration (Plasma): 11.3 µM
6 | Nc1ccc(C(=O)Oc2c(-c3ccc(O)c(O)c3)oc3cc(O)cc(O)c3c2=O)cc1O | Non-toxic | 4.1 | Active | Active | Active | Active | – | Active | Active | inactive | Activity (CHO [10]): 70%; Activity (CHO [11]): inactive
7 | CCCOc1cc(O)cc2oc(-c3ccc(O)c(O)c3)c(O)c(=O)c12 | – | 11.8 | Active | Active | Active | – | 42.6 | – | Active | – | IC50 (CHO [1]): 111 µM; fold change (FC) (CHO [19]): 3
